The record followed here is ChEMBL document CHEMBL1152253, “Inhibition of the CRM1-mediated nucleocytoplasmic transport by N-azolylacrylates: structure-activity relationship and mechanism of action” (Bioorg Med Chem, 2008).

Assay type in all cases: cell-based
Test [1] has as its target Exportin-1 (Homo sapiens) (UniProt O14980). Briefly: Inhibition of CRM1-mediated nucleocytoplasmic transport of RevM5 mutant in HEK293 cells assessed as RevM5-GFP nuclear localization at 0.4 ug/ml after 2 hrs by fluorescence microscopy. In short, it runs like this: (§1)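 HEK 293T cells in 96-well trays were transfected with pRevM5-GFP by calcium phosphate, and compound was added one day later. RevM5-GFP distribution was scored by fluorescence microscopy 2 h after addition. Mainly nuclear localization was scored positive; cytoplasmic localization was scored negative.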

For test [2] the target is unchanged. Briefly: Inhibition of CRM1-mediated nucleocytoplasmic transport of RevM5 mutant in HEK293 cells assessed as RevM5-GFP nuclear localization at 0.08 ug/ml after 2 hrs by fluorescence microscopy. In short, it runs like this: as §1
The target is the same in test [3]. Briefly: Inhibition of CRM1-mediated nucleocytoplasmic transport of RevM5 mutant in HEK293 cells assessed as RevM5-GFP nuclear localization at 10 ug/ml after 2 hrs by fluorescence microscopy. In short, it runs like this: as §1
The target is the same in test [4]. As to the kind of experiment: Inhibition of CRM1-mediated nucleocytoplasmic transport of RevM5 mutant in HEK293 cells assessed as RevM5-GFP nuclear localization at 2 ug/ml after 2 hrs by fluorescence microscopy. The gist of the method:
as §1

Active and inactive are the calls of the source. The rule behind the calls is not given here.

Exportin-1 (Homo sapiens), sequence (O14980 whole entry): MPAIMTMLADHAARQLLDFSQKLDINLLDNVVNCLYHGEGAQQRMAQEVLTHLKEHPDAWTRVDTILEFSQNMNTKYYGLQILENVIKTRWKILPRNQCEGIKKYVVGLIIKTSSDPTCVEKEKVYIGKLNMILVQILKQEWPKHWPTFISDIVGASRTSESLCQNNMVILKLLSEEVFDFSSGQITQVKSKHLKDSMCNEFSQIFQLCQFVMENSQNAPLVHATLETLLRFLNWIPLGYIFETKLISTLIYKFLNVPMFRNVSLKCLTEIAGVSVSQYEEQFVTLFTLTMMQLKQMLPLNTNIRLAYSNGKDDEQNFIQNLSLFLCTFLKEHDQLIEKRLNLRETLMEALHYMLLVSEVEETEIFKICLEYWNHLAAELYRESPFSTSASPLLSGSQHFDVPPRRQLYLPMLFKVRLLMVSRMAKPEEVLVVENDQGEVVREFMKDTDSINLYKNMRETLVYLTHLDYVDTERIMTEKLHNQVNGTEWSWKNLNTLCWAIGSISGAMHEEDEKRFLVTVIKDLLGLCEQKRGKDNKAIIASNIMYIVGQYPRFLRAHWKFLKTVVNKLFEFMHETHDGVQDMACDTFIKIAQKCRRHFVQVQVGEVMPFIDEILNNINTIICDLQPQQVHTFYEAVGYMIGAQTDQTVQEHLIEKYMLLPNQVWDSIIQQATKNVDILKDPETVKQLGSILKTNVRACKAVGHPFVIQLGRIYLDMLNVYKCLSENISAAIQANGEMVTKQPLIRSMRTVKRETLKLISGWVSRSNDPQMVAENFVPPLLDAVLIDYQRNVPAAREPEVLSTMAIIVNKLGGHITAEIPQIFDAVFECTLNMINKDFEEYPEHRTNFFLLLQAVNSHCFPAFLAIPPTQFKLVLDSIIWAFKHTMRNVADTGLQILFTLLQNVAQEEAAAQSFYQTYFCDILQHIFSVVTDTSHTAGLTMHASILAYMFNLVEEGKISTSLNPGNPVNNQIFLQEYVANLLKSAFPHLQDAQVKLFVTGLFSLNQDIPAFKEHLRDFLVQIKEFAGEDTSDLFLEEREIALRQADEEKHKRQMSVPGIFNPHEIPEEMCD

Consider `CCOC(=O)/C=C/n1nnc(-c2cccc(I)c2)n1`, for which the result in test [1] and in test [2] was inactive. Besides, the result in test [3] was Active.
As for `Clc1ccc(-c2nnn[nH]2)cc1`, the result in test [4], in test [1], in test [2] and in test [3] was inactive.
For `CCOC(=O)/C=C/n1nnc(-c2ccccc2)n1`, the outcome in test [1] and in test [2] was inactive.
In the case of `CCOC(=O)/C=C/n1nnnc1-c1cccc(F)c1`, the result in test [4], in test [1] and in test [2] was inactive.
As for `c1ccc(-c2nnn[nH]2)cc1`, the result in test [4], in test [1], in test [2] and in test [3] was inactive.
As for `CCOC(=O)/C=C/n1ccc(-c2ccccc2)n1`, the result in test [4], in test [1], in test [2] and in test [3] was inactive.
As to `Fc1cccc(-c2nnn[nH]2)c1`, the result in test [4], in test [1], in test [2] and in test [3] was inactive.
As to `CCOC(=O)C=Cn1ccnc1-c1ccccc1`, the result in test [4], in test [1], in test [2] and in test [3] was inactive.
Consider `CCOC(=O)/C=C/n1nnc(-c2cc(Cl)ccc2N)n1`, for which the outcome in test [4] and in test [3] was Active. Moreover, the outcome in test [1] and in test [2] was inactive.
As to `CCOC(=O)/C=C\n1ncnn1`, the outcome in test [4], in test [1], in test [2] and in test [3] was inactive.
Consider `CCOC(=O)/C=C/n1cnc(-c2ccccc2N)n1`, for which the result in test [4], in test [1], in test [2] and in test [3] was inactive.
On to `CCOC(=O)/C=C/n1nnnc1-c1ccccc1`, for which the result in test [4], in test [1], in test [2] and in test [3] was inactive.
For the molecule `CCOC(=O)/C=C\n1nnnc1-c1ccc(Cl)cc1`, the result in test [4], in test [1] and in test [2] was inactive. Moreover, the result in test [3] was Active.
For `CCOC(=O)/C=C\n1cnc(-c2ccccc2)c1`, the result in test [1] and in test [2] was inactive. Moreover, in test [3], the outcome was Active.
Consider `Brc1cccc(-c2nnn[nH]2)c1`, for which the result in test [4], in test [1], in test [2] and in test [3] was inactive.
`CCOC(=O)/C=C\n1cnc(-c2ccccc2N)n1`: the result in test [1] and in test [2] was inactive. For the same molecule, the result in test [3] was Active.
On to `CCOC(=O)/C=C\n1nnnc1-c1cccc(Cl)c1`, for which the outcome in test [4], in test [1] and in test [2] was inactive. Moreover, the result in test [3] was Active.
As to `CCOC(=O)/C=C/n1nnc(-c2ccc(Cl)cc2)n1`, the result in test [4], in test [1] and in test [2] was inactive. Also, the outcome in test [3] was Active.
In the case of `CCOC(=O)/C=C/n1nnnc1-c1ccc(Cl)cc1`, the outcome in test [4], in test [1], in test [2] and in test [3] was inactive.
With `CCOC(=O)/C=C\n1nnnc1-c1cccc(F)c1`, the result in test [4], in test [1], in test [2] and in test [3] was inactive.
Turning to `CCOC(=O)/C=C\n1nnnc1-c1ccccc1Cl`, the result in test [4], in test [1] and in test [2] was inactive.
As for `CCOC(=O)/C=C/n1ncnn1`, the result in test [4], in test [1], in test [2] and in test [3] was inactive.
Regarding `CCOC(=O)/C=C\n1nnc(-c2ccccc2)n1`, the outcome in test [4], in test [1] and in test [2] was inactive. For the same molecule, in test [3], the result was Active.
Turning to `CCOC(=O)/C=C\n1nnnc1-c1cccc(Br)c1`, the outcome in test [4], in test [1], in test [2] and in test [3] was inactive.
`CCOC(=O)/C=C\n1nnc(-c2ccccc2Cl)n1`: the result in test [4] and in test [3] was Active. Further, the outcome in test [2] was inactive.
Regarding `CCOC(=O)/C=C/n1nnnc1-c1cccc(I)c1`, the outcome in test [4], in test [1] and in test [2] was inactive.
For `Ic1cccc(-c2nnn[nH]2)c1`, the result in test [4], in test [1], in test [2] and in test [3] was inactive.
Consider `CCOC(=O)/C=C/n1nnc(-c2cccc(Br)c2)n1`, for which the outcome in test [1] and in test [2] was inactive. For the same molecule, the outcome in test [3] was Active.
`CCOC(=O)/C=C\n1nnc(-c2cccc(F)c2)n1`: the result in test [4] and in test [3] was Active. In addition, in test [2], the outcome was inactive.
`CCOC(=O)/C=C/n1nnnc1-c1cccc(Br)c1`: the outcome in test [4], in test [1] and in test [2] was inactive.
In the case of `CCOC(=O)/C=C\n1nnc(-c2cccc(Br)c2)n1`, the outcome in test [4] and in test [3] was Active. Moreover, the outcome in test [2] was inactive.
Regarding `CCOC(=O)/C=C\n1nnc(-c2cccc(I)c2)n1`, the outcome in test [4] and in test [3] was Active. Also, in test [2], the result was inactive.
`CCOC(=O)/C=C/n1nnnc1-c1cccc(Cl)c1`: the result in test [4], in test [1] and in test [2] was inactive.
On to `CCOC(=O)/C=C/n1cnc(-c2ccccc2)c1`, for which the outcome in test [4], in test [1] and in test [2] was inactive.
On to `CCOC(=O)/C=C\n1nnc(-c2ccc(Cl)cc2)n1`, for which the result in test [1] and in test [2] was inactive. Besides, the result in test [3] was Active.
